According to PMC9290503 (British Journal of Clinical Pharmacology, 2021):

How the values were obtained:
[1] = Safety and tolerability, Study 1003; format: in vivo, human
Summary of the method: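 Healthy women received placebo or test compound once daily for 10 days (20–160 mg, double-blind), including one 20 mg cohort of four Japanese women. Monitored AEs, physical and neurological exams, vital signs, flagged clinical labs, pregnancy and 12-lead ECG. TEAEs counted from first dose to 30 days after the last dose. Follow-up to day 70 (±2).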

[2] = Study 1003 SRD cohort plasma pharmacokinetics; format: in vivo, human; conditions: fasted
Summary of the method: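 Healthy women received a single oral 120 mg dose, then 160 mg after a washout of at least 14 days (placebo-controlled). Plasma was sampled pre-dose and at 0.25–72 h. Free base was measured by validated UPLC–MS/MS after protein precipitation (calibration 0.5–1000 ng mL−1). Noncompartmental parameters used actual sampling times, with values below LLOQ set to zero.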

[3] = 20 mg q.d. 10 days, Japanese (n = 3)
[4] = 20 mg q.d. 10 days, non‐Japanese (n = 6)
[5] = 60 mg q.d. 10 days, non‐Japanese (n = 6)
[6] = 160 mg q.d. 10 days, non‐Japanese (n = 3)
[7] = MRD, TAK‐418 all participants (n = 18)

Question: Which “Participants with any TEAE” value [1, 3] does the source give for `Cl.O=C(NC1CCOCC1)c1csc([C@@H]2C[C@H]2NCC2CC2)c1` [TAK‐418] here?
Answer: 1 (33.3) Number (%) of participants

Question: What about the “TEAE Arthropod bite” value [1, 3] of the same compound?
Answer: 0 Number (%) of participants

Question: What about the “TEAE Constipation” value [1, 3] of the same compound?
Answer: 0 Number (%) of participants

Question: And the “TEAE Decreased appetite” value [1, 3]?
Answer: 0 Number (%) of participants

Question: What about the “TEAE Diarrhoea” value [1, 3] of the same compound?
Answer: 0 Number (%) of participants

Question: And the “TEAE Dizziness” value [1, 3]?
Answer: 0 Number (%) of participants

Question: And the “TEAE Dry mouth” value [1, 3]?
Answer: 0 Number (%) of participants

Question: What about the “TEAE Headache” value [1, 3] of the same compound?
Answer: 0 Number (%) of participants

Question: What about the “TEAE Myalgia” value [1, 3] of the same compound?
Answer: 0 Number (%) of participants

Question: And the “TEAE Nausea” value [1, 3]?
Answer: 0 Number (%) of participants

Question: And the “TEAE Somnolence” value [1, 3]?
Answer: 0 Number (%) of participants

Question: And the “TEAE Vomiting” value [1, 3]?
Answer: 0 Number (%) of participants

Question: And the “Participants with any TEAE” value [1, 4]?
Answer: 5 (83.3) Number (%) of participants

Question: What about the “TEAE Arthropod bite” value [1, 4] of the same compound?
Answer: 1 (16.7) Number (%) of participants

Question: And the “TEAE Constipation” value [1, 4]?
Answer: 0 Number (%) of participants

Question: And the “TEAE Decreased appetite” value [1, 4]?
Answer: 2 (33.3) Number (%) of participants

Question: What about the “TEAE Diarrhoea” value [1, 4] of the same compound?
Answer: 0 Number (%) of participants

Question: And the “TEAE Dizziness” value [1, 4]?
Answer: 1 (16.7) Number (%) of participants

Question: And the “TEAE Dry mouth” value [1, 4]?
Answer: 0 Number (%) of participants

Question: And the “TEAE Headache” value [1, 4]?
Answer: 4 (66.7) Number (%) of participants

Question: And the “TEAE Myalgia” value [1, 4]?
Answer: 0 Number (%) of participants

Question: And the “TEAE Nausea” value [1, 4]?
Answer: 0 Number (%) of participants

Question: What about the “TEAE Somnolence” value [1, 4] of the same compound?
Answer: 2 (33.3) Number (%) of participants

Question: What about the “TEAE Vomiting” value [1, 4] of the same compound?
Answer: 0 Number (%) of participants

Question: And the “Participants with any TEAE” value [1, 5]?
Answer: 6 (100.0) Number (%) of participants

Question: What about the “TEAE Arthropod bite” value [1, 5] of the same compound?
Answer: 1 (16.7) Number (%) of participants

Question: What about the “TEAE Decreased appetite” value [1, 5] of the same compound?
Answer: 1 (16.7) Number (%) of participants

Question: And the “TEAE Diarrhoea” value [1, 5]?
Answer: 1 (16.7) Number (%) of participants

Question: And the “TEAE Dizziness” value [1, 5]?
Answer: 1 (16.7) Number (%) of participants

Question: What about the “TEAE Dry mouth” value [1, 5] of the same compound?
Answer: 1 (16.7) Number (%) of participants

Question: And the “TEAE Headache” value [1, 5]?
Answer: 5 (83.3) Number (%) of participants

Question: And the “TEAE Myalgia” value [1, 5]?
Answer: 2 (33.3) Number (%) of participants

Question: What about the “TEAE Nausea” value [1, 5] of the same compound?
Answer: 4 (66.7) Number (%) of participants

Question: And the “TEAE Somnolence” value [1, 5]?
Answer: 1 (16.7) Number (%) of participants

Question: And the “TEAE Vomiting” value [1, 5]?
Answer: 3 (50.0) Number (%) of participants

Question: What about the “Participants with any TEAE” value [1, 6] of the same compound?
Answer: 3 (100.0) Number (%) of participants

Question: And the “TEAE Arthropod bite” value [1, 6]?
Answer: 0 Number (%) of participants

Question: What about the “TEAE Constipation” value [1, 6] of the same compound?
Answer: 0 Number (%) of participants

Question: What about the “TEAE Decreased appetite” value [1, 6] of the same compound?
Answer: 0 Number (%) of participants

Question: And the “TEAE Diarrhoea” value [1, 6]?
Answer: 2 (66.7) Number (%) of participants

Question: And the “TEAE Dizziness” value [1, 6]?
Answer: 0 Number (%) of participants

Question: And the “TEAE Dry mouth” value [1, 6]?
Answer: 2 (66.7) Number (%) of participants

Question: And the “TEAE Headache” value [1, 6]?
Answer: 0 Number (%) of participants

Question: And the “TEAE Myalgia” value [1, 6]?
Answer: 0 Number (%) of participants

Question: What about the “TEAE Nausea” value [1, 6] of the same compound?
Answer: 0 Number (%) of participants

Question: And the “TEAE Somnolence” value [1, 6]?
Answer: 0 Number (%) of participants

Question: And the “TEAE Vomiting” value [1, 6]?
Answer: 0 Number (%) of participants

Question: And the laboratory test parameters ([1]; MRD cohorts)?
Answer: No notably abnormal laboratory test parameters

Question: What about the “participants experiencing TEAEs” value ([1]; MRD cohorts (20, 60 or 160 mg q.d.), 15 participants) of the same compound?
Answer: 83%

Question: What about the “treatment‐related headache” value ([1]; MRD cohorts, five individuals) of the same compound?
Answer: 28%

Question: And the “participants with moderate TEAEs” value ([1]; MRD cohorts, five participants)?
Answer: 28%

Question: And the decreased appetite ([1]; MRD cohorts, n = 3)?
Answer: 17%

Question: And the diarrhoea ([1]; MRD cohorts, n = 3)?
Answer: 17%

Question: And the dry mouth ([1]; MRD cohorts, n = 3)?
Answer: 17%

Question: What about the somnolence ([1]; MRD cohorts, n = 3) of the same compound?
Answer: 17%

Question: What about the vomiting ([1]; MRD cohorts, n = 3) of the same compound?
Answer: 17%

Question: What about the nausea ([1]; MRD cohorts, n = 4) of the same compound?
Answer: 22%

Question: And the headache ([1]; MRD cohorts, n = 9)?
Answer: 50%

Question: What about the “participants with mild TEAEs” value ([1]; MRD cohorts, nine participants) of the same compound?
Answer: 50%

Question: And the “participants with severe TEAEs” value ([1]; MRD cohorts, one participant (headache, 60 mg))?
Answer: 6%

Question: And the “treatment‐related dry mouth” value ([1]; MRD cohorts, three individuals)?
Answer: 17%

Question: What about the “participants with treatment‐related TEAEs” value ([1]; MRD cohorts, twelve participants, all mild) of the same compound?
Answer: 67%

Question: What about the “Participants with any TEAE” value [1, 7] of the same compound?
Answer: 15 (83.3) Number (%) of participants

Question: What about the “TEAE Arthropod bite” value [1, 7] of the same compound?
Answer: 2 (11.1) Number (%) of participants

Question: And the “TEAE Constipation” value [1, 7]?
Answer: 2 (11.1) Number (%) of participants

Question: And the “TEAE Decreased appetite” value [1, 7]?
Answer: 3 (16.7) Number (%) of participants

Question: And the “TEAE Diarrhoea” value [1, 7]?
Answer: 3 (16.7) Number (%) of participants

Question: What about the “TEAE Dizziness” value [1, 7] of the same compound?
Answer: 2 (11.1) Number (%) of participants

Question: What about the “TEAE Dry mouth” value [1, 7] of the same compound?
Answer: 3 (16.7) Number (%) of participants

Question: And the “TEAE Headache” value [1, 7]?
Answer: 9 (50.0) Number (%) of participants

Question: What about the “TEAE Myalgia” value [1, 7] of the same compound?
Answer: 2 (11.1) Number (%) of participants

Question: And the “TEAE Nausea” value [1, 7]?
Answer: 4 (22.2) Number (%) of participants

Question: And the “TEAE Somnolence” value [1, 7]?
Answer: 3 (16.7) Number (%) of participants

Question: And the “TEAE Vomiting” value [1, 7]?
Answer: 3 (16.7) Number (%) of participants

Question: What about the “treatment‐related TEAEs” value ([1]; SRD 120/160 mg cohort) of the same compound?
Answer: Two participants had TEAEs considered to be related to treatment, which were mild in intensity

Question: And the dizziness ([1]; SRD 120/160 mg cohort, n = 2)?
Answer: 25%

Question: And the headache ([1]; SRD 120/160 mg cohort, n = 2)?
Answer: 25%

Question: And the “participants with moderate TEAEs” value ([1]; SRD 120/160 mg cohort, one person)?
Answer: 13%

Question: And the “participants with mild TEAEs” value ([1]; SRD 120/160 mg cohort, three women)?
Answer: 38%

Question: What about the “gamma glutamyl transferase level reached” value ([1]; SRD cohort, 160 mg, Day 30, one participant (13%), more than three times the upper limit of normal) of the same compound?
Answer: 315 U/L

Question: And the “SAEs, suicidal ideation/behaviour, deaths” value ([1]; Study 1003)?
Answer: no SAEs, suicidal ideation/behaviour or deaths were reported

Question: What about the “thrombocytopenia AEs” value ([1]; current study) of the same compound?
Answer: no thrombocytopenia AEs were observed

Question: And the tolerability ([1]; daily dosing up to 160 mg)?
Answer: well tolerated

Question: What about the “Japanese participants experiencing TEAEs” value ([1]; with TAK‐418 20 mg) of the same compound?
Answer: 33.3%

Question: And the “non‐Japanese participants experiencing TEAEs” value ([1]; with TAK‐418 20 mg)?
Answer: 83%

Question: What about the “AUC0–24, mean (CV%)” value ([2]; single oral dose 120 mg) of the same compound?
Answer: 3737.2 (19.9) h*ng mL^−1

Question: What about the “AUC0–∞, mean (CV%)” value ([2]; single oral dose 120 mg) of the same compound?
Answer: 3828.3 (20.6) h*ng mL^−1

Question: What about the “C max, mean (CV%)” value ([2]; single oral dose 120 mg) of the same compound?
Answer: 727.8 (20.0) ng mL^−1

Question: What about the “t max, median (range)” value ([2]; single oral dose 120 mg) of the same compound?
Answer: 1.50 (1.00–1.50) h

Question: And the “t ½z, mean (CV%)” value ([2]; single oral dose 120 mg)?
Answer: 5.188 (9.9) h

Question: And the “AUC0–24, mean (CV%)” value ([2]; single oral dose 160 mg)?
Answer: 4350.0 (31.0) h*ng mL^−1

Question: What about the “AUC0–∞, mean (CV%)” value ([2]; single oral dose 160 mg) of the same compound?
Answer: 4466.8 (31.7) h*ng mL^−1

Question: And the “C max, mean (CV%)” value ([2]; single oral dose 160 mg)?
Answer: 796.3 (36.2) ng mL^−1

Question: What about the “t max, median (range)” value ([2]; single oral dose 160 mg) of the same compound?
Answer: 1.25 (1.00–2.00) h

Question: What about the “t ½z, mean (CV%)” value ([2]; single oral dose 160 mg) of the same compound?
Answer: 4.847 (14.1) h
